Measurements as given in ChEMBL document CHEMBL3351932, “Discovery of BI 207524, an indole diamide NS5B thumb pocket 1 inhibitor with improved potency for the potential treatment of chronic hepatitis C virus infection” (J Med Chem, 2014).

Assays:
[1] = Permeability across apical at pH6 to basolateral side at pH 7.4 in human Caco2 cells; type: ADME, cell-based; details: Caco-2, pH 6, read-out: permeability
In short: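 Caco-2 monolayer permeability measured apical to basolateral, apical side at pH 6.0 and basolateral at pH 7.4.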

Hepatitis C virus [2] = assay: Antiviral activity against Hepatitis C virus genotype 1a by cell-based replicon assay; type: functional, Hepacivirus hominis; details: subtype 1a
Cytochrome P450 3A4 = Cytochrome P450 3A4 (Homo sapiens, UniProt P08684); assay: Inhibition of CYP3A4 (unknown origin); type: ADME
[3] = Inhibition of Hepatitis C virus genotype 1b Con1 NS5B RNA dependent RNA polymerase activity using Bright-Glo luciferase substrate by cell-based 1b luciferase reporter assay; parameters: species or system Hepatitis C virus (isolate Con1)
In short: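 Cell-based genotype 1b luciferase reporter replicon assay; EC50 determined in duplicate, values averaged over at least two determinations.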

[4] = Ratio of drug level in rat liver to plasma after 6 hrs; type: ADME, cell-free
[5] = Plasma concentration in rat at 4 mg/kg, po cassette dosing after 1 hr; type: ADME, organism-based; parameters: dose 4 mg/kg, route oral
In short: (§1)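 Cassette screen: mixture of 4 compounds, each at 4 mg/kg, dosed orally to 2 rats; plasma sampled at 1 h and 2 h, solid-phase extracted and quantified by HPLC-UV or LC/MS against calibration standards in blank plasma (LOQ 7 ng/mL).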

[6] = Cytotoxicity against human HuH7 cells assessed as cell viability by MTT assay; type: cell-based; details: Huh-7 cells, read-out: TC50 (the source's name)
Hepatitis C virus [7] = assay: Antiviral activity against Hepatitis C virus genotype 1b by cell-based replicon assay; type: functional, Hepacivirus hominis
Hepatitis C virus [8] = assay: Antiviral activity against Hepatitis C virus genotype 1b assessed as shift in EC50 by cell-based replicon assay in presence of 40% human serum; type: functional, Hepacivirus hominis
[9] = Half life in rat at 2 mg/kg, iv; type: ADME, organism-based; parameters: dose 2 mg/kg, route intravenous; details: in vivo
In short: (§2)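 Fasted animals dosed IV by bolus at 2 mg/kg in 70% PEG-400:30% water; N=3 per dose and route. Plasma separated at 4°C, stored near -20°C, solid-phase extracted, assayed by HPLC-UV or LC/MS with blank-plasma calibration (r2 > 0.99, LOQ 7 ng/mL); parameters from non-compartmental analysis.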

[10] = Volume of distribution at steady state in rat at 2 mg/kg, iv; type: ADME, organism-based; parameters: dose 2 mg/kg, route intravenous; details: in vivo, read-out: Vdss; in short: as §2
Rhesus monkey [11] = assay: Half life in monkey at 2 mg/kg, iv; type: ADME, organism-based, Macaca mulatta; parameters: dose 2 mg/kg, route intravenous; details: in vivo; in short: as §2
[12] = Inhibition of calf thymus DNA-dependent RNA polymerase; parameters: species or system Bos taurus
[13] = Clearance in rat at 2 mg/kg, iv; type: ADME, organism-based; parameters: dose 2 mg/kg, route intravenous; details: in vivo; in short: as §2
Salmonella typhimurium = assay: Mutagenic activity in Salmonella typhimurium by Ames test; type: toxicity, organism-based; details: salmonella enterica subsp. enterica serovar typhimurium
In short: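 Ames test run with and without metabolic activation at doses up to maximum solubility.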

[14] = Oral bioavailability in rat at 10 mg/kg; type: ADME, organism-based; details: in vivo
In short: (§3)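 Single-compound oral PK after overnight fast; 10 mg/kg given as suspension in 0.5% methylcellulose and 0.3% Tween-80, with or without 1% NMP as added solubilizer; N=3 per dose and route. Plasma kept on ice, centrifuged at 4°C, stored near -20°C, extracted by solid phase, quantified by HPLC-UV or LC/MS against blank-plasma standards (LOQ 7 ng/mL); non-compartmental analysis.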

[15] = Mean residence time in monkey at 10 mg/kg, po; type: ADME, organism-based, Macaca mulatta; parameters: dose 10 mg/kg, route oral; details: rhesus monkey, in vivo; in short: as §3
[16] = AUC in rat at 10 mg/kg, po; type: ADME, organism-based; parameters: dose 10 mg/kg, route oral; details: plasma; in short: as §3
[17] = Lipophilicity, log D of the compound at pH 7.4; type: physicochemical; details: buffer
[18] = AUC in dog at 10 mg/kg, po; type: ADME, organism-based, Canis lupus familiaris; parameters: dose 10 mg/kg, route oral; details: plasma; in short: as §3
Cytochrome P450 1A2 = biological target: T1, Cytochrome P450 1A2 (Homo sapiens, UniProt P05177); assay: Inhibition of CYP1A2 (unknown origin); type: ADME
T1 sequence (P05177 whole entry): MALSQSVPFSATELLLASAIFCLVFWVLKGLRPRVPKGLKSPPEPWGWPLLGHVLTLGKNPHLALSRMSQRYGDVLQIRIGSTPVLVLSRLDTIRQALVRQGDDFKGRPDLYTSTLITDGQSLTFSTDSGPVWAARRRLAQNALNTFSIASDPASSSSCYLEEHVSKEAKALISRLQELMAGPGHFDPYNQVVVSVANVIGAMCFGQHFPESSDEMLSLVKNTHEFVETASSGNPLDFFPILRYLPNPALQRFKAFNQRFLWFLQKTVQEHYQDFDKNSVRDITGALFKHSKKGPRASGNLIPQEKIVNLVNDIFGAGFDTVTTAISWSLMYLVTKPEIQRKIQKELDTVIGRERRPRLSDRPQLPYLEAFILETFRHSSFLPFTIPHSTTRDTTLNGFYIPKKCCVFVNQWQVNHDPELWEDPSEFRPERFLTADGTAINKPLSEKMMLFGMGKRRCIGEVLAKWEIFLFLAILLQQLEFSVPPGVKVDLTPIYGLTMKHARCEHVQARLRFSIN

[19] = Cmax in dog at 10 mg/kg, po; type: ADME, organism-based, Canis lupus familiaris; parameters: dose 10 mg/kg, route oral; details: in vivo; in short: as §3
[20] = Oral bioavailability in dog at 10 mg/kg; type: ADME, organism-based, Canis lupus familiaris; details: in vivo; in short: as §3
[21] = AUC in monkey at 10 mg/kg, po; type: ADME, organism-based, Macaca mulatta; parameters: dose 10 mg/kg, route oral; details: rhesus monkey, plasma; in short: as §3
[22] = Dissociation constant, pKa of the compound; type: physicochemical
In short: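 pKa derived from pH titration curves.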

[23] = Permeability across apical to basolateral side in human Caco2 cells; type: ADME, cell-based; details: Caco-2, read-out: permeability
[24] = Volume of distribution at steady state in dog at 2 mg/kg, iv; type: ADME, organism-based, Canis lupus familiaris; parameters: dose 2 mg/kg, route intravenous; details: in vivo, read-out: Vdss; in short: as §2
Canis familiaris = assay: Cardiotoxicity in dog assessed as electrocardiographic parameters up to 200 mg/kg; type: toxicity, organism-based, Canis lupus familiaris; parameters: dose 200 mg/kg; details: in vivo
[25] = Plasma protein binding in human; type: ADME, cell-free; details: read-out: PPB (converted)
Rhesus monkey [26] = assay: Clearance in monkey at 2 mg/kg, iv; type: ADME, organism-based, Macaca mulatta; parameters: dose 2 mg/kg, route intravenous; details: in vivo; in short: as §2
[27] = Mean residence time in dog at 10 mg/kg, po; type: ADME, organism-based, Canis lupus familiaris; parameters: dose 10 mg/kg, route oral; details: in vivo; in short: as §3
[28] = Plasma concentration in rat at 4 mg/kg, po cassette dosing after 2 hrs; type: ADME, organism-based; parameters: dose 4 mg/kg, route oral; in short: as §1
Cytochrome P450 2D6 = Cytochrome P450 2D6 (Homo sapiens, UniProt P10635); assay: Inhibition of CYP2D6 (unknown origin); type: ADME
[29] = Half life in dog at 2 mg/kg, iv; type: ADME, organism-based, Canis lupus familiaris; parameters: dose 2 mg/kg, route intravenous; details: in vivo; in short: as §2
[30] = Inhibition of recombinant Hepatitis C virus genotype 1b Con1 NS5B RNA dependent RNA polymerase delta21; parameters: species or system Hepatitis C virus subtype 1b
In short: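 Biochemical polymerase assay with C-terminally truncated genotype 1b NS5B∆21; IC50 taken as mean of duplicates.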

[31] = Half life in rat liver microsomes; type: ADME
[32] = Oral bioavailability in monkey at 10 mg/kg; type: ADME, organism-based, Macaca mulatta; details: rhesus monkey, in vivo; in short: as §3
Rhesus monkey [33] = assay: Volume of distribution at steady state in monkey at 2 mg/kg, iv; type: ADME, organism-based, Macaca mulatta; parameters: dose 2 mg/kg, route intravenous; details: in vivo; in short: as §2
[34] = Cmax in rat at 10 mg/kg, po; type: ADME, organism-based; parameters: dose 10 mg/kg, route oral; details: in vivo; in short: as §3
Cytochrome P450 2C9 = Cytochrome P450 2C9 (Homo sapiens, UniProt P11712); assay: Inhibition of CYP2C9 (unknown origin); type: ADME
Cytochrome P450 2C19 = Cytochrome P450 2C19 (Homo sapiens, UniProt P33261); assay: Inhibition of CYP2C19 (unknown origin); type: ADME
[35] = Cmax in monkey at 10 mg/kg, po; type: ADME, organism-based, Macaca mulatta; parameters: dose 10 mg/kg, route oral; details: rhesus monkey, in vivo; in short: as §3
[36] = Mean residence time in rat at 10 mg/kg, po; type: ADME, organism-based; parameters: dose 10 mg/kg, route oral; details: in vivo; in short: as §3
[37] = biological target: Voltage-gated inwardly rectifying potassium channel KCNH2 (Homo sapiens, UniProt Q12809); assay: Inhibition of human ERG channel at 0.8 uM
[38] = Half life in human liver microsomes; type: ADME
[39] = Cardiotoxicity in guinea pig papillary muscles assessed as action potential duration at 90% repolarization
[40] = Inhibition of HCV full-length NS5B polymerase; parameters: species or system Hepacivirus hominis
In short: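 Polymerase inhibition with full-length NS5B enzyme in a biochemical assay; IC50 averaged from duplicate measurements, at least two determinations.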

[41] = Clearance in dog at 2 mg/kg, iv; type: ADME, organism-based, Canis lupus familiaris; parameters: dose 2 mg/kg, route intravenous; details: in vivo; in short: as §2

Sequence of Cytochrome P450 3A4 (P08684 whole entry): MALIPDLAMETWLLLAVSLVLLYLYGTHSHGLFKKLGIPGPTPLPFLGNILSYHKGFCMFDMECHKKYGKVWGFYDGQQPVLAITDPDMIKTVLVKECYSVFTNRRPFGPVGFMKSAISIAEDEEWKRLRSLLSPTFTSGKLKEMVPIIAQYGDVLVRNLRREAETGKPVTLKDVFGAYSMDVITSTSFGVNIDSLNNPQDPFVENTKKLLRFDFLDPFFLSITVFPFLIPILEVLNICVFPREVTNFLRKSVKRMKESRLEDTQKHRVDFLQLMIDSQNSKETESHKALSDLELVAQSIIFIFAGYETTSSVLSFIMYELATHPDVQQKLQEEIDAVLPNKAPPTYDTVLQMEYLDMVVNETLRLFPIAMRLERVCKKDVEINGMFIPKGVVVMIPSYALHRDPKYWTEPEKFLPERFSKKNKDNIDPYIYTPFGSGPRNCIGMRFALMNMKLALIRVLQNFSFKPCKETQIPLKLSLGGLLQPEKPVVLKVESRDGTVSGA
Sequence of Cytochrome P450 2C19 (P33261 whole entry): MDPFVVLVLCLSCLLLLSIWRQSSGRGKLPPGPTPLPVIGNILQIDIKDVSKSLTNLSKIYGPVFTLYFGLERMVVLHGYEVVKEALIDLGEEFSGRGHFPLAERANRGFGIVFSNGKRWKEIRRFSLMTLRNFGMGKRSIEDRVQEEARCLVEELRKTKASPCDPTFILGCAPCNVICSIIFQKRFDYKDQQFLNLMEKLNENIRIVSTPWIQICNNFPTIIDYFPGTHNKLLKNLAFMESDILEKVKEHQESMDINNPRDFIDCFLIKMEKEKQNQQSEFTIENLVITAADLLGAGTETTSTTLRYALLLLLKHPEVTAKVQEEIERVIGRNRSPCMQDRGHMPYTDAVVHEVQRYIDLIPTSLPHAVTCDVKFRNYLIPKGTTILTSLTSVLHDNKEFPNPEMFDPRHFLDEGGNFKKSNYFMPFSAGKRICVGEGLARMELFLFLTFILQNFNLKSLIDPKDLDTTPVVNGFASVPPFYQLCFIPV
Sequence of Cytochrome P450 2D6 (P10635 whole entry): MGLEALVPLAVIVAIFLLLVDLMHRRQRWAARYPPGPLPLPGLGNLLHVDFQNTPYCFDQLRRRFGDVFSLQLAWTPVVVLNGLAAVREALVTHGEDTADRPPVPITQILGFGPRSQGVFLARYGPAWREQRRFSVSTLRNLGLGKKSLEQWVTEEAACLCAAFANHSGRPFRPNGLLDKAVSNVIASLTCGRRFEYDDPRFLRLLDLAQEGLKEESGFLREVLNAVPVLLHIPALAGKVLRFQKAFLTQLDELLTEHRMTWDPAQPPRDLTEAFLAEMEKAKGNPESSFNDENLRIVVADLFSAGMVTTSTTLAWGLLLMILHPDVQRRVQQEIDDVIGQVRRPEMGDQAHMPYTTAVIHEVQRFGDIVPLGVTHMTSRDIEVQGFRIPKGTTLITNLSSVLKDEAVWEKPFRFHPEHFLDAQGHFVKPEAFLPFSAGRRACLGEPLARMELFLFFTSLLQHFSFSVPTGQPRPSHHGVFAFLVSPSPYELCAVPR
Sequence of Voltage-gated inwardly rectifying potassium channel KCNH2 (Q12809 whole entry): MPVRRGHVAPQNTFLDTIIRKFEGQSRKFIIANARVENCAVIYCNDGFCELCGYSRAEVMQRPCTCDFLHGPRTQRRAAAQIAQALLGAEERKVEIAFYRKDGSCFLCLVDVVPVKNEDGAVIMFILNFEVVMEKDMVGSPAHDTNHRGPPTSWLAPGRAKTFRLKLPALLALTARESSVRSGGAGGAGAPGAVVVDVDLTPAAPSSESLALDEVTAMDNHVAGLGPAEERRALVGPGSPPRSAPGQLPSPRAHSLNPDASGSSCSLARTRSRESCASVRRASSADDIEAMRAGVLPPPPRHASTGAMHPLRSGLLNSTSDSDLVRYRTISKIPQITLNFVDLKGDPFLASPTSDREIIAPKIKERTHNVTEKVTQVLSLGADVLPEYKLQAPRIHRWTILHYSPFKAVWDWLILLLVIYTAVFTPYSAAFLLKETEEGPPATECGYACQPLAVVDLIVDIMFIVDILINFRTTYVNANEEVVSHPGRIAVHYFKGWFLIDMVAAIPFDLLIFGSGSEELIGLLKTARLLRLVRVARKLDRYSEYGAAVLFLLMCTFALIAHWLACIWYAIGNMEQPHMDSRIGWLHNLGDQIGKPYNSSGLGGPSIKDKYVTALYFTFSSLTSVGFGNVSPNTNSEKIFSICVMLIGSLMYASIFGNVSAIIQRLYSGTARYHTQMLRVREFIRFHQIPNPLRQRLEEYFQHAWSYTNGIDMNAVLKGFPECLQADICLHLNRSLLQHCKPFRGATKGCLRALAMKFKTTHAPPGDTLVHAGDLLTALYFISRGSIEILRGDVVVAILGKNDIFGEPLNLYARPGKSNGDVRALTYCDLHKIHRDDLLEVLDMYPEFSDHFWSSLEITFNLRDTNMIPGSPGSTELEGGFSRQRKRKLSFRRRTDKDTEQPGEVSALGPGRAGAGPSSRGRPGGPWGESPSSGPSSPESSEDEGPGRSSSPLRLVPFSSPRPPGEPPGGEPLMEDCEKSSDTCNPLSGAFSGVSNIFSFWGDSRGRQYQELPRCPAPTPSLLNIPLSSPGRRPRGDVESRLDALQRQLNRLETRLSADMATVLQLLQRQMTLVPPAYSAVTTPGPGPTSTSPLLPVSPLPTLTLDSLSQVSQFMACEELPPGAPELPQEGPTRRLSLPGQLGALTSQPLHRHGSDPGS
Sequence of Cytochrome P450 2C9 (P11712 whole entry): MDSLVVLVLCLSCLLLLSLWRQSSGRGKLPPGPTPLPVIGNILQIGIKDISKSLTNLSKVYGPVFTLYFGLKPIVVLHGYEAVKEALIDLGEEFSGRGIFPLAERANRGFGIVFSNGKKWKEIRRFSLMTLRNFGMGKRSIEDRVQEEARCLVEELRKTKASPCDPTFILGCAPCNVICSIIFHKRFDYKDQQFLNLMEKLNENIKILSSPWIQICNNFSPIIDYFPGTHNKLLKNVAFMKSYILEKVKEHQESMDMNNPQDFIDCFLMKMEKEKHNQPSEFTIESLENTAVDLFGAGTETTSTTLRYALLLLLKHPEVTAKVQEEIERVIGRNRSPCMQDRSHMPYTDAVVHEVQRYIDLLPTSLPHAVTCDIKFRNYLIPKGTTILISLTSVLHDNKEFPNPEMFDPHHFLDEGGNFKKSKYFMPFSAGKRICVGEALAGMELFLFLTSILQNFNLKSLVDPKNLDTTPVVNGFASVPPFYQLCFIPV

SMILES: CCOc1cc(NC(=O)C2(NC(=O)c3ccc4c(C5CCCC5)c(-c5ncc(Cl)cn5)n(C)c4c3)CCC2)ccc1/C=C/C(=O)O
- Papp A→B [1]: 13 ×10⁻⁶ cm/s
- EC50 (Hepatitis C virus [2]): 0.029 µM
- IC50 (Cytochrome P450 3A4): > 30 µM
- EC50 [3]: 0.013 µM
- Kp at 6 h [4]: 5
- concentration at 1 h [5]: 3.4 µM
- CC50 [6]: 38 µM
- EC50 (Hepatitis C virus [7]): 0.011 µM
- fold change (FC) (Hepatitis C virus [8]): 3.8
- half-life [9]: 2.4 h
- Vd [10]: 0.38 L/kg
- t1/2 (Rhesus monkey [11]): 3 h
- IC50 [12]: 70 µM
- clearance [13]: 2.6 mL/min/kg
- Activity (Salmonella typhimurium): Non-toxic
- bioavailability [14]: 19%
- MRT [15]: 6.1 h
- AUC [16]: 19 µM·h
- logD [17]: 4.1
- AUC [18]: 76 µM·h
- IC50 (Cytochrome P450 1A2): > 30 µM
- Cmax [19]: 8.1 µM
- bioavailability [20]: 29%
- AUC [21]: 53 µM·h
- pKa [22]: 6.5
- Papp A→B [23]: 13 ×10⁻⁶ cm/s
- Vd [24]: 0.38 L/kg
- Activity (Canis familiaris): Non-toxic
- fraction unbound [25]: 0.004
- CL (Rhesus monkey [26]): 3.6 mL/min/kg
- MRT [27]: 8 h
- concentration at 2 h [28]: 2.3 µM
- IC50 (Cytochrome P450 2D6): > 30 µM
- half-life [29]: 4.5 h
- IC50 [30]: 0.084 µM
- half-life [31]: 1.73 h
- bioavailability [32]: 72%
- Vdss (Rhesus monkey [33]): 0.6 L/kg
- Cmax [34]: 6.3 µM
- IC50 (Cytochrome P450 2C9): 13.5 µM
- IC50 (Cytochrome P450 2C19): > 30 µM
- Cmax [35]: 9.6 µM
- MRT [36]: 3.6 h
- inhibition (INH) [37]: Not Active
- half-life [38]: 1.7 h
- Activity [39]: Non-toxic
- IC50 [40]: 0.11 µM
- clearance [41]: 1 mL/min/kg
